Laboratory results published in ChEMBL document CHEMBL1128502, “Aziridine analogs of [[trans-(epoxysuccinyl)-L-leucyl]amino]-4-guanidinobutane (E-64) as inhibitors of cysteine proteases” (J Med Chem, 1995).

Columns and labels:
[1] = molecular target: Cathepsin B (Rattus norvegicus) (UniProt P00787); assay: Second order rate constant for the inactivation of cathepsin B at pH 6.0 was reported
Papain (Carica papaya) [2] = molecular target: T1, Papain (Carica papaya) (UniProt P00784); assay: Second order rate constant for the inactivation of papain at pH 6.5 was reported; No time dependent inhibition observed
T1 sequence (whole entry): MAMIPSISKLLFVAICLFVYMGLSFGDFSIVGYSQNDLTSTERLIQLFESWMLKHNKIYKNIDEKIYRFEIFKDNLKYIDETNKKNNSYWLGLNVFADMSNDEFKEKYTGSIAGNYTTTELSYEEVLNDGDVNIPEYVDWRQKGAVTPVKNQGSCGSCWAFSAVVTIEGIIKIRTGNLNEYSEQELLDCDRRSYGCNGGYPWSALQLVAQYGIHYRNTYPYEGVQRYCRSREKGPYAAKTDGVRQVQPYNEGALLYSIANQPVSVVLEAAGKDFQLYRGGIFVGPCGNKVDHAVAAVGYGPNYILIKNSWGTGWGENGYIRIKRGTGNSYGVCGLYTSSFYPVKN
Outline: (§1)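 Inactivation of cysteine protease was followed at 25 °C in 50 mM buffer with 0.2 M NaCl, 5 mM EDTA, 1 mM DTT and 10% acetonitrile. Buffers were citrate for pH 3.0–5.7, phosphate for pH 5.7–7.9 and borate for pH 7.9–9.0. The second-order constant kinac/Ki was obtained by the Tian and Tsou method.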

[3] = molecular target: Procathepsin L (Homo sapiens) (UniProt P07711); assay: Second order rate constant for the inactivation of cathepsin L at pH 6.5 was reported
Chain of Procathepsin L (Homo sapiens) (P07711 114-333 limits assumed): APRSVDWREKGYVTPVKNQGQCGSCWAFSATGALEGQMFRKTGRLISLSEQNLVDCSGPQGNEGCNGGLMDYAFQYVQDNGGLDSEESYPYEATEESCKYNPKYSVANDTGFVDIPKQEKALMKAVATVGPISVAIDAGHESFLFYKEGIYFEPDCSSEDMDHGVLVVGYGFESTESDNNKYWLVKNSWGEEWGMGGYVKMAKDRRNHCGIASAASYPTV
Outline: as §1

Papain (Carica papaya) [4] = molecular target: T1, Papain (Carica papaya); assay: Second order rate constant for the inactivation of papain at pH 6.5 was reported
Outline: as §1

[5] = molecular target: Cathepsin B (Rattus norvegicus) (UniProt P00787); assay: Second order rate constant for the inactivation of cathepsin B at pH 6.0 was reported; No time dependent inhibition observed
Outline: as §1

[6] = molecular target: Procathepsin L (Homo sapiens) (UniProt P07711); assay: Second order rate constant for the inactivation of cathepsin L at pH 5.5 was reported
Outline: as §1

Chain of Cathepsin B (Rattus norvegicus) (P00787 80-333 limits assumed): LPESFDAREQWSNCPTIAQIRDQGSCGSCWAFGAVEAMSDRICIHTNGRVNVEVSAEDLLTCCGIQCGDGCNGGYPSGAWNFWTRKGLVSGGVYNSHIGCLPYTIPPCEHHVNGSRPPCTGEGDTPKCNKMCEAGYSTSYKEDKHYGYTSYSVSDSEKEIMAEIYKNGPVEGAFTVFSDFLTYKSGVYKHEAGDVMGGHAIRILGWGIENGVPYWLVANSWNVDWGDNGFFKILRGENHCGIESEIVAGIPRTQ

SMILES: CC(C)CNC(=O)[C@@H]1N[C@H]1C(=O)N[C@@H](CC(C)C)C(=O)N1CCC[C@H]1C(=O)O
- K inact/Ki [1]: 13 M⁻¹ s⁻¹
- K inact/Ki (Papain (Carica papaya) [2]): No inhibition
- K inact/Ki [3]: 50 M⁻¹ s⁻¹

SMILES: CC(C)CNC(=O)[C@H]1N[C@H]1C(=O)O
- K inact/Ki (Papain (Carica papaya) [4]): 9.4 M⁻¹ s⁻¹

SMILES: CC(C)CNC(=O)[C@@H]1N[C@@H]1C(=O)N[C@@H](CC(C)C)C(=O)N1CCC[C@H]1C(=O)O
- K inact/Ki [5]: No inhibition
- K inact/Ki (Papain (Carica papaya) [4]): 1.8 M⁻¹ s⁻¹
- K inact/Ki [6]: 6.7 M⁻¹ s⁻¹
